Tests used:
[1] = target: T1, Human immunodeficiency virus type 1 integrase (Human immunodeficiency virus 1, UniProt Q7ZJM1); test: Inhibition of HIV1 recombinant wild type integrase 3'-processing activity by gel-based assays
[2] = target: T1, Human immunodeficiency virus type 1 integrase; test: Inhibition of HIV1 recombinant wild type integrase strand transfer activity by gel-based assay
[3] = test system: Human immunodeficiency virus 1; test: Antiviral activity against wild-type HIV1 3B infected in human MT4 cells assessed as inhibition of viral cytopathic effect by MTT assay; format: functional, organism-based; conditions: Human immunodeficiency virus 1, 3B
How it was run: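 MT-4 cells infected with 100–300 CCID50 of titrated HIV-1 IIIB stock in the presence of 5-fold serial dilutions of compound (DMSO stocks, diluted in DMSO). Protection against virus-induced cytopathic effect read by MTT; EC50 taken as the concentration giving 50% protection.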

[4] = Cytotoxicity against human MT4 cells assessed as cell viability by MTT assay; format: cell-based
How it was run: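 Uninfected MT-4 cells run in parallel with the antiviral assay, exposed to 5-fold serial dilutions of compound. Viability read by MTT; CC50 is the concentration reducing viability by 50%.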

[5] = Therapeutic index, ratio of CC50 for human MT4 cells to EC50 for HIV1 3B infected in human MT4 cells; format: cell-based; conditions: HIV1 3B infected MT4 cells, read-out: Ratio CC50/EC50
How it was run: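 Computed as CC50/EC50, both from parallel MTT assays in MT-4 cells, with and without infection by 100–300 CCID50 HIV-1 IIIB, using 5-fold serial compound dilutions.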

[6] = Retention time of the compound by HPLC; format: physicochemical

T1 sequence (Q7ZJM1 whole entry): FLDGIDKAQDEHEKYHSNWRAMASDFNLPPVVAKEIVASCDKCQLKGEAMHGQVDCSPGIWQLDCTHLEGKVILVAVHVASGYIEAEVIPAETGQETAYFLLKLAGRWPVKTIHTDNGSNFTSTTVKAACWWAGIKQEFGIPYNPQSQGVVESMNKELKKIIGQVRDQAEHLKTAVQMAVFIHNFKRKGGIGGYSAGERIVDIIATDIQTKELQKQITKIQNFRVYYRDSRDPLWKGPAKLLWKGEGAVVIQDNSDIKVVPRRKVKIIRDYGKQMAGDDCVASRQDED

SMILES | IC50 [1] | IC50 [2] | Retention_time [6] | EC50 [3] | CC50 [4] | selectivity ratio [5]
O=C(NCc1ccc(F)cc1)c1nc(-c2ccc(F)cc2)[nH]c(=O)c1O | 12 µM | 600 nM | 4.075 min | 1.72 µM | 44 µM | 26
O=C(NCc1ccc(Cl)cc1)c1nc(-c2ccc(F)cc2)[nH]c(=O)c1O | 9 µM | 800 nM | 5.03 min | 8.1 µM | 44 µM | 5
O=C(NCc1ccc(Br)cc1)c1nc(-c2ccc(F)cc2)[nH]c(=O)c1O | 11 µM | 500 nM | 5.373 min | 11 µM | 47.5 µM | 4
O=C(NCc1cccc(Cl)c1)c1nc(-c2ccc(F)cc2)[nH]c(=O)c1O | 20 µM | 1400 nM | 5.251 min | 1.91 µM | 35 µM | 18
O=C(NCc1ccccc1F)c1nc(-c2ccc(F)cc2)[nH]c(=O)c1O | 20 µM | 7000 nM | 2.395 min | 7.81 µM | 28.5 µM | 4
O=C(NCc1ccc(F)c(Cl)c1)c1nc(-c2ccc(F)cc2)[nH]c(=O)c1O | 6 µM | 4000 nM | 3.56 min | 1.3 µM | 45.5 µM | 35
O=C(NCc1ccc(F)cc1)c1nc(-c2ccccc2)[nH]c(=O)c1O | 17 µM | 1000 nM | 2.378 min | – | – | –
O=C(NCc1ccc(F)cc1)c1nc(Cc2ccc(F)cc2)[nH]c(=O)c1O | > 20 µM | 10000 nM | 2.989 min | – | – | –
O=C(NCc1ccc(F)cc1)c1nc(-c2ccc(Cl)cc2)[nH]c(=O)c1O | 5 µM | 2000 nM | 2.306 min | – | – | –
O=C(NCc1ccc(F)cc1)c1nc(-c2ccccc2F)[nH]c(=O)c1O | 16 µM | 2000 nM | 2.949 min | – | – | –
O=C(NCc1ccc(F)cc1)c1nc(-c2ccc(Br)cc2)[nH]c(=O)c1O | 3 µM | 1000 nM | 2.385 min | – | – | –
O=C(NCc1ccc(F)cc1)c1nc(-c2cccc(F)c2)[nH]c(=O)c1O | 5 µM | 1000 nM | 2.379 min | – | – | –

Now from value to compound, other results behind:

IC50 [1] | IC50 [2] | Retention_time [6] | SMILES | EC50 [3] | CC50 [4] | selectivity ratio [5]
17 µM | 1000 nM | 4.39 min | O=C(NCc1ccc(F)c(F)c1)c1nc(-c2ccc(F)cc2)[nH]c(=O)c1O | 5.17 µM | 31 µM | 6
16 µM | 500 nM | 6.437 min | Cc1ccc(CNC(=O)c2nc(-c3ccc(F)cc3)[nH]c(=O)c2O)cc1C | 2.7 µM | 33.5 µM | 12
16 µM | 2000 nM | 4.134 min | COc1ccc(CNC(=O)c2nc(-c3ccc(F)cc3)[nH]c(=O)c2O)cc1 | 7.61 µM | 44 µM | 6
17 µM | 4000 nM | 4.748 min | O=C(NCCc1ccc(F)cc1)c1nc(-c2ccc(F)cc2)[nH]c(=O)c1O | > 30 µM | 30 µM | –
> 20 µM | 6000 nM | 2.846 min | O=C(NCc1ccc(O)cc1)c1nc(-c2ccc(F)cc2)[nH]c(=O)c1O | 6.71 µM | 49 µM | 7
20 µM | 3000 nM | 4.349 min | O=C(NCc1cccc(F)c1)c1nc(-c2ccc(F)cc2)[nH]c(=O)c1O | 7.34 µM | 49.5 µM | 7
13 µM | 1400 nM | 2.309 min | O=C(NCc1cccc(Cl)c1F)c1nc(-c2ccc(F)cc2)[nH]c(=O)c1O | 2.61 µM | 48 µM | 18
14 µM | 8000 nM | 3.549 min | O=C(NCc1cc(F)c(F)c(F)c1)c1nc(-c2ccc(F)cc2)[nH]c(=O)c1O | 4.64 µM | 34.5 µM | 7
> 20 µM | 8000 nM | 2.288 min | O=C(NCc1ccccc1)c1nc(-c2ccccc2)nc(O)c1O | 5.65 µM | 50.7 µM | 9
